One series concerns chymotrypsin. The experiment in a line: Peptide proteolysis by chymotrypsin, loss of intact peptide by MALDI-TOF MS. In kind it is in vitro ADME. As to conditions: pH 7.
The target in another series is human ABCA1 (Homo sapiens, UniProt O95477). The experiment in a line: Cholesterol efflux from ABCA1 transfected BHK cells. It counts as cell-based. As to conditions: [3H] cholesterol, 18 h with peptide.
Series [1] is described as follows: CD spectroscopy of peptide helicity and thermostability. It counts as physicochemical. To be noted: peptide 0.1 mg/mL in sodium phosphate buffer pH 7.4, 24°C. The essentials: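 Peptide at 0.1 mg/mL in sodium phosphate buffer, pH 7.4, in a quartz cuvette with 0.2 cm path length. Far-UV CD spectra were scanned from 185 to 240 nm at 24°C. Signal was normalised to mean residue ellipticity to estimate helical content. For thermostability, ellipticity was followed while temperature was raised from 10 to 90°C.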

In a further series the test system is pepsin. The experiment in a line: Peptide proteolysis by pepsin, loss of intact peptide by MALDI-TOF MS. In kind it is in vitro ADME. To be noted: for susceptibility to proteolysis by pepsin (in words): pepsin 0.5 μg/ml, 10% acetic acid pH 2, peptide 500 μg/ml, 37°C, MALDI-TOF MS; for remaining at 24 h, 500 μg/ml: pepsin, pH 2.
The conditions of series [2]: cited from earlier work.

The source of these data is paper PMC3253552 (Biochemical and Biophysical Research Communications, 2011).

Bridge positions count the residues as written; N and C are the ends. Square brackets hold non-standard residues; d marks the D form. Peptide text beside a SMILES is read from it. R8 = C=CCCCCCC[C@@](C)(N)C(=O)O; S5 = C=CCCC[C@](C)(N)C(=O)O

human ABCA1, sequence (O95477 whole entry): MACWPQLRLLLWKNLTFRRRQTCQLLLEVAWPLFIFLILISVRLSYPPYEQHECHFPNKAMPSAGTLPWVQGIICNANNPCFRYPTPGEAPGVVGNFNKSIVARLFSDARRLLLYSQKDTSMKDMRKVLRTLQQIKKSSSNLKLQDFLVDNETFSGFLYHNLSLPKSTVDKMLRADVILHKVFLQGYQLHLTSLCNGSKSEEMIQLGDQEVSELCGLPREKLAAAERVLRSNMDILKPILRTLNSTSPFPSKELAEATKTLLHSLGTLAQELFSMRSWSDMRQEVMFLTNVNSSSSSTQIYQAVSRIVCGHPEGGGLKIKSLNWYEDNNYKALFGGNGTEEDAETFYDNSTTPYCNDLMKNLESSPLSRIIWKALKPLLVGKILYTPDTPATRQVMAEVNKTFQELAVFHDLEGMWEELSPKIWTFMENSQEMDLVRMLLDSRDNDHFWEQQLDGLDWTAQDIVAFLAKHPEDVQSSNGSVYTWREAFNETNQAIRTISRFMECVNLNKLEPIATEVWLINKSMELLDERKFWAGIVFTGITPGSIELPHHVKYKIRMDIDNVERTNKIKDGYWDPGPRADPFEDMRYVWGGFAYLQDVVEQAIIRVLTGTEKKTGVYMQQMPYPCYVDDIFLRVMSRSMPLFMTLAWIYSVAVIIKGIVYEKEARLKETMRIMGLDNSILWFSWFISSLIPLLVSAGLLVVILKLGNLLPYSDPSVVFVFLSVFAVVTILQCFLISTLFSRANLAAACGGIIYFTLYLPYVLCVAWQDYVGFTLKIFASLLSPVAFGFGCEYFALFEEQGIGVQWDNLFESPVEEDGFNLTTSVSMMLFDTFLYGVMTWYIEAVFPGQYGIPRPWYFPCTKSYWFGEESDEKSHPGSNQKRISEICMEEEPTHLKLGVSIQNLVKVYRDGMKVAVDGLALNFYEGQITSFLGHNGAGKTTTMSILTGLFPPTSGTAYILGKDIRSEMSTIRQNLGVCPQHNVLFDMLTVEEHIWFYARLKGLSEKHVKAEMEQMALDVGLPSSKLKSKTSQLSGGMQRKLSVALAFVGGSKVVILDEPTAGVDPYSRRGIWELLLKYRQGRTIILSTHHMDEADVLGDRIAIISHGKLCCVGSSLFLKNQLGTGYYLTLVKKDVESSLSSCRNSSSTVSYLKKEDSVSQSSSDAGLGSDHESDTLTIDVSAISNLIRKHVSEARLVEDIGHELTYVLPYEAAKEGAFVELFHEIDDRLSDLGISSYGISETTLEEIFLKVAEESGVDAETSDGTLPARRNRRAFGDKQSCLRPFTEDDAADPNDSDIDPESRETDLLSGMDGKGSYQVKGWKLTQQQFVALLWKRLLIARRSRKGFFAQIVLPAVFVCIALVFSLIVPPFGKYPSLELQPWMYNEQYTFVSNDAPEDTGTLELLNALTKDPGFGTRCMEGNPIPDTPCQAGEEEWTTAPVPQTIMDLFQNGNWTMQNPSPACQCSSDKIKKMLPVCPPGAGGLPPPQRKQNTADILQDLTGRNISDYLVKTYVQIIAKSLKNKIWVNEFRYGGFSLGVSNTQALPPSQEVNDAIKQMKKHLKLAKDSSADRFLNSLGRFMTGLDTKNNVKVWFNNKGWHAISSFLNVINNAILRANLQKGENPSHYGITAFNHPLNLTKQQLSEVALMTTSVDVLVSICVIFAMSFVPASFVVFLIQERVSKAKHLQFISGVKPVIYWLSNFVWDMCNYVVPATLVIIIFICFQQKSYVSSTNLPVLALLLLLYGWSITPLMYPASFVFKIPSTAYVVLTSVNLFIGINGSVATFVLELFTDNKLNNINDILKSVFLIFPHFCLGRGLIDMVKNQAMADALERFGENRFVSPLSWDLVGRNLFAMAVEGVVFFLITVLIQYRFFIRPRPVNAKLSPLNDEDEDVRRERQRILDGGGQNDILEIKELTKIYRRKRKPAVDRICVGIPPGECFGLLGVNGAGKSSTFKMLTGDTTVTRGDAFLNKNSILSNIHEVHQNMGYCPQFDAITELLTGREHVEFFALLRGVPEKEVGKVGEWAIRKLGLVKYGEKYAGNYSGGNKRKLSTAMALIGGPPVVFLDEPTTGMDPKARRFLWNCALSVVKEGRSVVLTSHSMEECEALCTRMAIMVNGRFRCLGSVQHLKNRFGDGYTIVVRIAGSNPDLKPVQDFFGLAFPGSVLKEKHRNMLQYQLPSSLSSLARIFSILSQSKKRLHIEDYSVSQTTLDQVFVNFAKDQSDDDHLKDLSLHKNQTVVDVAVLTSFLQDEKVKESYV

The amount remaining is the share of the starting amount still present when the sample was taken. Regarding `CC(=O)N[C@H](C(=O)N[C@@H](CC(C)C)C(=O)N[C@@H](CC(=O)O)C(=O)N[C@@H](CO)C(=O)N[C@@H](Cc1ccccc1)C(=O)N[C@@H](CCCCN)C(=O)N[C@H](C(=O)N[C@@H](CO)C(=O)N[C@]1(C)CCCCCCC=CCCC[C@@](C)(C(=O)N[C@H](C(=O)N[C@@H](CCCCN)C(=O)N[C@@H](CCCCN)C(=O)N[C@@H](CC(C)C)C(=O)N[C@@H](CC(N)=O)C(=O)N[C@H](C(=O)N[C@@H](CCC(N)=O)C(N)=O)[C@@H](C)O)[C@@H](C)O)NC(=O)[C@H](CCC(=O)O)NC(=O)[C@H](CCC(=O)O)NC(=O)[C@H](CC(C)C)NC(=O)[C@H](C)NC(=O)[C@H](CO)NC(=O)[C@H](CC(C)C)NC1=O)C(C)C)C(C)C` [S2A10] (Ac-VLDSFKVS[R8]LSALEE[S5]TKKLNTQ-NH2; staple 9-16), in the series on chymotrypsin, the share remaining at 24 h, 500 μg/ml is 3.8%. Besides, the “increase in cholesterol efflux by the ABCA1 transporter compared to A10” value at human ABCA1 is listed as above 10 fold. The “helicity in aqueous buffer at 24°C” value in series [1] was 97%. In the series with pepsin, the “susceptibility to proteolysis by pepsin (in words)” value is “resistant to proteolysis” and the fraction remaining at 24 h, 500 μg/ml was determined as 12.2%.

As for “apoA-I: full length apolipoprotein, the main protein on High Density Lipoproteins”, the “helicity when associated with lipids” value in series [2] (apoA-I associated with lipids) was “over 67%”. The “helicity in the lipid-free state” value in series [2] (lipid-free apoA-I) is “about 48%”.

With `CC(=O)N[C@H](C(=O)N[C@@H](CC(C)C)C(=O)N[C@@H](CC(=O)O)C(=O)N[C@@H](CO)C(=O)N[C@@H](Cc1ccccc1)C(=O)N[C@@H](CCCCN)C(=O)N[C@H](C(=O)N[C@@H](CO)C(=O)N[C@@]1(C)CCCC=CCCC[C@@](C)(C(=O)N[C@@H](CCC(=O)O)C(=O)N[C@@H](CCC(=O)O)C(=O)N[C@@H](Cc2ccc(O)cc2)C(=O)N[C@H](C(=O)N[C@@H](CCCCN)C(=O)N[C@@H](CCCCN)C(=O)N[C@@H](CC(C)C)C(=O)N[C@@H](CC(N)=O)C(=O)N[C@H](C(=O)N[C@@H](CCC(N)=O)C(N)=O)[C@@H](C)O)[C@@H](C)O)NC(=O)[C@H](C)NC(=O)[C@H](CO)NC(=O)[C@H](CC(C)C)NC1=O)C(C)C)C(C)C` [S1A10] (Ac-VLDSFKVS[S5]LSA[S5]EEYTKKLNTQ-NH2; staple 9-13), the amount remaining at 24 h, 500 μg/ml with chymotrypsin was found to be 0.6%. Further, the “increase in cholesterol efflux by the ABCA1 transporter compared to A10” value on human ABCA1 is reported as above 10 fold. In series [1], the “helicity in aqueous buffer at 24°C” value was 62%. Also, in the series on pepsin, the “susceptibility to proteolysis by pepsin (in words)” value is listed as “resistant to proteolysis” and the amount remaining at 24 h, 500 μg/ml worked out at 0.4%.
